Several values for one entry are separate records, joined by “and”; a condition that tells them apart may be missing. Identical values can stand only once.
Key:
Type in all cases: toxicity, cell-based
[1] = test system: U2OS; assay: Multiplex assay against U2OS; details: human, number of replicates 2
Outline: (§1)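 Compound was added to live cells that had been stained at seeding with Hoechst33342, BioTracker Green Microtubule Cytoskeleton Dye, MitoTracker Red and Annexin V Alexa Fluor 680, and imaging followed on a CQ1 microscope at 37°C and 5% CO2. CellPathfinder machine-learning gating divided cells into Hoechst high-intensity objects or normal cells, normal cells into healthy, pyknosed or fragmented nuclei, and pyknosed cells into mitotic or apoptotic. Tubulin, mitochondrial-mass and membrane-permeability phenotypes are per cents of healthy-nucleus cells.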

[2] = test system: Fibroblast; assay: Multiplex assay against human fibroblast; details: number of replicates 2; outline: as §1
[3] = test system: HEK-293T; assay: Multiplex assay against HEK293T; details: human, number of replicates 2; outline: as §1
[4] = 12 h, 1 µM, compound concentration 1 uM
[5] = 12 h, 10 µM, compound concentration 10 uM
[6] = 24 h, 1 µM, compound concentration 1 uM
[7] = 24 h, 10 µM, compound concentration 10 uM
[8] = 48 h, 1 µM, compound concentration 1 uM
[9] = 48 h, 10 µM, compound concentration 10 uM

## CCC(=O)O[C@@H](OP(=O)(CCCCc1ccccc1)CC(=O)N1C[C@H](C2CCCCC2)C[C@H]1C(=O)[O-])C(C)C.[Na+] (stereo partly specified)
[1]; [4]
  Population Apoptotic (%): 33% and 87%
  Population Healthy Nuclei (%): 60% and 83%
  Population Hoechst High Intensity Objects (%): 0%
  Population Membrane Permeable-Phenotype (%): 0% and 1%
  Population Mitochondria Different-Phenotype (%): 0%
  Population Normal (%): 100%
  Population Pyknosed Nuclei (%): 6% and 12%
  Population Tubulin-Different-Phenotype (%): 80% and 82%
[1]; [5]
  Population Apoptotic (%): 100% and 40%
  Population Healthy Nuclei (%): 53% and 87%
  Population Hoechst High Intensity Objects (%): 0%
  Population Membrane Permeable-Phenotype (%): 7% and 0%
  Population Mitochondria Different-Phenotype (%): 7% and 0%
  Population Normal (%): 100%
  Population Pyknosed Nuclei (%): 7%
  Population Tubulin-Different-Phenotype (%): 78% and 80%
[1]; [6]
  Population Apoptotic (%): 40% and 80%
  Population Healthy Nuclei (%): 61% and 87%
  Population Hoechst High Intensity Objects (%): 0%
  Population Membrane Permeable-Phenotype (%): 0%
  Population Mitochondria Different-Phenotype (%): 0%
  Population Normal (%): 100% and 99%
  Population Pyknosed Nuclei (%): 8%
  Population Tubulin-Different-Phenotype (%): 80% and 86%
[1]; [7]
  Population Apoptotic (%): 80% and 41%
  Population Fragmented Nuclei (%): 4%
  Population Healthy Nuclei (%): 71% and 87%
  Population Hoechst High Intensity Objects (%): 0%
  Population Membrane Permeable-Phenotype (%): 6% and 1%
  Population Mitochondria Different-Phenotype (%): 0%
  Population Mitotic Cells (%): 20% and 58%
  Population Normal (%): 100% and 99%
  Population Pyknosed Nuclei (%): 23% and 8%
  Population Tubulin-Different-Phenotype (%): 80% and 83%
[1]; [8]
  Population Apoptotic (%): 50% and 84%
  Population Healthy Nuclei (%): 72% and 90%
  Population Hoechst High Intensity Objects (%): 0%
  Population Membrane Permeable-Phenotype (%): 0% and 1%
  Population Mitochondria Different-Phenotype (%): 0%
  Population Normal (%): 100% and 99%
  Population Pyknosed Nuclei (%): 10% and 6%
  Population Tubulin-Different-Phenotype (%): 87% and 85%
[1]; [9]
  Population Apoptotic (%): 75% and 46%
  Population Healthy Nuclei (%): 64% and 92%
  Population Hoechst High Intensity Objects (%): 0%
  Population Membrane Permeable-Phenotype (%): 4% and 0%
  Population Mitochondria Different-Phenotype (%): 0%
  Population Mitotic Cells (%): 25% and 53%
  Population Normal (%): 100%
  Population Tubulin-Different-Phenotype (%): 70% and 85%
[2]; [4]
  Population Apoptotic (%): 42% and 43%
  Population Fragmented Nuclei (%): 7% and 8%
  Population Healthy Nuclei (%): 69% and 71%
  Population Hoechst High Intensity Objects (%): 0%
  Population Membrane Permeable-Phenotype (%): 9% and 2%
  Population Mitochondria Different-Phenotype (%): 0% and 2%
  Population Mitotic Cells (%): 57% and 56%
  Population Normal (%): 99%
  Population Pyknosed Nuclei (%): 22% and 19%
  Population Tubulin-Different-Phenotype (%): 11% and 9%
  Total Cell Count: 189 and 198
[2]; [5]
  Population Fragmented Nuclei (%): 6% and 13%
  Population Healthy Nuclei (%): 76% and 70%
  Population Hoechst High Intensity Objects (%): 0%
  Population Membrane Permeable-Phenotype (%): 5% and 2%
  Population Mitochondria Different-Phenotype (%): 0%
  Population Mitotic Cells (%): 45% and 82%
  Population Normal (%): 100%
  Population Pyknosed Nuclei (%): 16% and 15%
  Population Tubulin-Different-Phenotype (%): 10% and 5%
  Total Cell Count: 207 and 226
[2]; [6]
  Population Apoptotic (%): 50% and 45%
  Population Fragmented Nuclei (%): 6% and 14%
  Population Healthy Nuclei (%): 73% and 64%
  Population Hoechst High Intensity Objects (%): 0%
  Population Membrane Permeable-Phenotype (%): 3% and 6%
  Population Mitochondria Different-Phenotype (%): 0% and 2%
  Population Mitotic Cells (%): 50% and 54%
  Population Normal (%): 100%
  Population Pyknosed Nuclei (%): 20%
  Population Tubulin-Different-Phenotype (%): 9% and 10%
  Total Cell Count: 178 and 215
[2]; [7]
  Population Apoptotic (%): 41% and 50%
  Population Fragmented Nuclei (%): 8% and 14%
  Population Healthy Nuclei (%): 76% and 74%
  Population Hoechst High Intensity Objects (%): 0%
  Population Membrane Permeable-Phenotype (%): 5% and 1%
  Population Mitochondria Different-Phenotype (%): 0%
  Population Mitotic Cells (%): 58% and 50%
  Population Normal (%): 99% and 100%
  Population Pyknosed Nuclei (%): 15% and 11%
  Population Tubulin-Different-Phenotype (%): 11% and 3%
  Total Cell Count: 223 and 221
[2]; [8]
  Population Apoptotic (%): 68% and 61%
  Population Fragmented Nuclei (%): 11% and 15%
  Population Healthy Nuclei (%): 67% and 68%
  Population Hoechst High Intensity Objects (%): 0%
  Population Membrane Permeable-Phenotype (%): 5% and 11%
  Population Mitochondria Different-Phenotype (%): 0% and 1%
  Population Mitotic Cells (%): 31% and 38%
  Population Normal (%): 100%
  Population Pyknosed Nuclei (%): 20% and 16%
  Population Tubulin-Different-Phenotype (%): 8%
  Total Cell Count: 183 and 213
[2]; [9]
  Population Apoptotic (%): 45% and 48%
  Population Fragmented Nuclei (%): 9% and 16%
  Population Healthy Nuclei (%): 75% and 72%
  Population Hoechst High Intensity Objects (%): 0%
  Population Membrane Permeable-Phenotype (%): 4% and 1%
  Population Mitochondria Different-Phenotype (%): 0%
  Population Mitotic Cells (%): 54% and 52%
  Population Normal (%): 99% and 100%
  Population Pyknosed Nuclei (%): 14% and 10%
  Population Tubulin-Different-Phenotype (%): 6% and 1%
  Total Cell Count: 222 and 228
[3]; [4]
  Population Apoptotic (%): 44% and 35%
  Population Fragmented Nuclei (%): 2% and 1%
  Population Healthy Nuclei (%): 86% and 85%
  Population Hoechst High Intensity Objects (%): 5% and 6%
  Population Membrane Permeable-Phenotype (%): 3%
  Population Mitochondria Different-Phenotype (%): 17% and 15%
  Population Mitotic Cells (%): 55% and 64%
  Population Normal (%): 94% and 93%
  Population Pyknosed Nuclei (%): 11% and 12%
  Population Tubulin-Different-Phenotype (%): 46% and 44%
  Total Cell Count: 721 and 624
[3]; [5]
  Population Apoptotic (%): 28% and 35%
  Population Fragmented Nuclei (%): 2% and 3%
  Population Healthy Nuclei (%): 84% and 86%
  Population Hoechst High Intensity Objects (%): 5% and 6%
  Population Membrane Permeable-Phenotype (%): 1% and 3%
  Population Mitochondria Different-Phenotype (%): 13%
  Population Mitotic Cells (%): 71% and 64%
  Population Normal (%): 94% and 93%
  Population Pyknosed Nuclei (%): 12% and 10%
  Population Tubulin-Different-Phenotype (%): 51% and 50%
  Total Cell Count: 743 and 727
[3]; [6]
  Population Apoptotic (%): 40% and 41%
  Population Fragmented Nuclei (%): 5% and 3%
  Population Healthy Nuclei (%): 86% and 88%
  Population Hoechst High Intensity Objects (%): 7% and 8%
  Population Membrane Permeable-Phenotype (%): 3%
  Population Mitochondria Different-Phenotype (%): 4% and 5%
  Population Mitotic Cells (%): 59% and 58%
  Population Normal (%): 92% and 91%
  Population Pyknosed Nuclei (%): 7% and 8%
  Population Tubulin-Different-Phenotype (%): 26% and 30%
  Total Cell Count: 1141 and 899
[3]; [7]
  Population Apoptotic (%): 18% and 31%
  Population Fragmented Nuclei (%): 3% and 4%
  Population Healthy Nuclei (%): 89% and 88%
  Population Hoechst High Intensity Objects (%): 6% and 9%
  Population Membrane Permeable-Phenotype (%): 3% and 2%
  Population Mitochondria Different-Phenotype (%): 2% and 3%
  Population Mitotic Cells (%): 81% and 68%
  Population Normal (%): 93% and 90%
  Population Pyknosed Nuclei (%): 7% and 6%
  Population Tubulin-Different-Phenotype (%): 28% and 31%
  Total Cell Count: 1219 and 1091
[3]; [8]
  Population Apoptotic (%): 22% and 18%
  Population Fragmented Nuclei (%): 12% and 7%
  Population Healthy Nuclei (%): 84% and 88%
  Population Hoechst High Intensity Objects (%): 9% and 11%
  Population Membrane Permeable-Phenotype (%): 5% and 4%
  Population Mitochondria Different-Phenotype (%): 0% and 1%
  Population Mitotic Cells (%): 77% and 81%
  Population Normal (%): 90% and 88%
  Population Pyknosed Nuclei (%): 2% and 3%
  Population Tubulin-Different-Phenotype (%): 10% and 14%
  Total Cell Count: 2926 and 1957
[3]; [9]
  Population Apoptotic (%): 5% and 13%
  Population Fragmented Nuclei (%): 14% and 8%
  Population Healthy Nuclei (%): 82% and 87%
  Population Hoechst High Intensity Objects (%): 10% and 11%
  Population Membrane Permeable-Phenotype (%): 4% and 3%
  Population Mitochondria Different-Phenotype (%): 0%
  Population Mitotic Cells (%): 94% and 86%
  Population Normal (%): 89% and 88%
  Population Pyknosed Nuclei (%): 2% and 4%
  Population Tubulin-Different-Phenotype (%): 12% and 17%
  Total Cell Count: 3198 and 2304

From ChEMBL document CHEMBL5303300, “EUbOPEN Chemogenomics Library - Multiplex” (2023)
